One block for each compound: values may come before it. The source made the active and inactive calls. The rule behind the calls is not given here.
Tests used:
Uridine phosphorylase 1 [1] = target: T1, Uridine phosphorylase 1 (Homo sapiens, UniProt Q16831); test: Inhibition of human recombinant UP1 expressed in Escherichia coli Rosetta (DE3) using URD and inorganic phosphate as substrate at 1 uM after 60 seconds by spectrophotometric analysis relative to control
Method in brief: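 Assay mix: 100 mM Tris pH 7.4, 100 nM recombinant hUP1, uridine 50 μM and Pi 2 mM (their Km values), inhibitor 1 μM final. Run 60 s at 37 °C under initial-rate conditions, following A280 decrease as uridine converts to uracil. Percent inhibition relative to uninhibited activity; DMSO control at up to 1% final.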
Target sequence in this assay (Q16831 whole entry, looked up): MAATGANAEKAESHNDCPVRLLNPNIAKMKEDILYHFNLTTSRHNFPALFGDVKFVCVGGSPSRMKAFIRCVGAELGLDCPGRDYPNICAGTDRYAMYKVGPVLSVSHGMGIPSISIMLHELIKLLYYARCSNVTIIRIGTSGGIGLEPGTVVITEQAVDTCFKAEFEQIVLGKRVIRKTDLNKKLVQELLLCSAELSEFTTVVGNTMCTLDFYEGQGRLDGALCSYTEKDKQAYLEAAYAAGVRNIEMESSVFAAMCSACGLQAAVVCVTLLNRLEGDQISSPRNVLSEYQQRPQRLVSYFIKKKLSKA

HT-29 [2] = test: Cytotoxicity against human HT-29 cells at 1 to 100 uM after 72 hrs by MTT assay; type: functional, cell-based
Method in brief: (§1)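 Cells seeded at 7 × 10³ per well, allowed to adhere 48 h (HaCat) or 24 h (HT-29, SW-620). Exposed 72 h to 1–100 μM compound, 37 °C, 5% CO2. MTT 10% (v/v) for 3 h; formazan dissolved in DMSO and read at 495 nm. Viability relative to untreated cells; controls of medium and 1% DMSO. Mean ± SEM of three experiments in quadruplicate.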

Uridine phosphorylase 1 [3] = target: T1, Uridine phosphorylase 1; test: Time dependent inhibition of human recombinant UP1 expressed in Escherichia coli Rosetta (DE3) using URD and inorganic phosphate as substrate at 1 uM by spectrophotometric analysis
Method in brief: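 Enzyme (100 nM) preincubated with 1 μM inhibitor (final), then added to the standard reaction mix (Tris pH 7.4, 50 μM uridine, 2 mM Pi, 37 °C) at times up to 30 min. Change in initial velocity followed by A280 and percent inhibition calculated.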
Target sequence in this assay (Q16831 whole entry, looked up): as above

HaCaT [4] = test: Effect on 5-FU-induced cytotoxicity against human HaCaT cells at 30 uM after 72 hrs by MTT assay; type: cell-based
Method in brief: (§2)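 5-FU concentration–response over 72 h (HaCat 0.25–20 μM; HT-29 0.25–50 μM; SW-620 0.5–150 μM), with or without 30 μM inhibitor. Seeding and adhesion as for the viability assay. MTT read-out at 495 nm; 5-FU IC50 from semilog curves by nonlinear regression. Three independent experiments in quadruplicate; one-way ANOVA with Bonferroni test.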

HT-29 [5] = test: Potentiation of 5-FU-induced cytotoxicity against human HT-29 cells assessed as reduction in compound IC50 at 30 uM after 72 hrs by MTT assay relative to control; type: functional; method in brief: as §2
Uridine phosphorylase 1 [6] = target: T1, Uridine phosphorylase 1; test: Uncompetitive inhibition of human recombinant UP1 expressed in Escherichia coli Rosetta (DE3) using inorganic phosphate as substrate by Lineweaver-Burk plot analysis
Method in brief: (§3)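 Pi varied 0.1–12 mM with uridine fixed at 50 μM. Four inhibitor levels (0.1–5 μM), 100 nM enzyme, 100 mM Tris pH 7.4, 37 °C. Initial rates read as decreasing A280. Kis from slopes and Kii from intercepts of Lineweaver–Burk plots; inhibition mode from line patterns. Duplicates.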
Target sequence in this assay (Q16831 whole entry, looked up): as above

SW-620 [7] = test: Cytotoxicity against human SW620 cells at 1 to 100 uM after 72 hrs by MTT assay; type: functional, cell-based; method in brief: as §1
Thymidine phosphorylase = target: T2, Thymidine phosphorylase (Homo sapiens, UniProt P19971); test: Inhibition of human thymidine phosphorylase
T2 sequence (P19971 whole entry): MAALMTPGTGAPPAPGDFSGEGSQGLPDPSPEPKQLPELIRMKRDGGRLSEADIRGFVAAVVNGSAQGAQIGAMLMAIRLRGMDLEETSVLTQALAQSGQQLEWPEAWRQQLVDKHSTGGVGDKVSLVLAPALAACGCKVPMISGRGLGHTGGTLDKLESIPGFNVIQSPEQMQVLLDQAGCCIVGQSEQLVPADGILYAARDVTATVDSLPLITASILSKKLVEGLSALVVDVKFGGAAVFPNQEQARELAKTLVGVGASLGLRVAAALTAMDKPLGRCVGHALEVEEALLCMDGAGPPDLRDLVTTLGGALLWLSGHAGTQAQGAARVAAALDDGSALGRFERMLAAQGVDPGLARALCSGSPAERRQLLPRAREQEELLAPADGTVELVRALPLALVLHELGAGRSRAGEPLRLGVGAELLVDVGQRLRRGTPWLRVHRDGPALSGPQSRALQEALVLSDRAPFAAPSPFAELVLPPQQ

Uridine phosphorylase 1 [8] = target: T1, Uridine phosphorylase 1; test: Non-competitive inhibition of human recombinant UP1 expressed in Escherichia coli Rosetta (DE3) using URD as substrate assessed as equilibrium dissociation constant for enzyme-substrate-inhibitor complex by Lineweaver-Burk plot analysis
Method in brief: (§4)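 Uridine varied 20–600 μM with Pi fixed at 2 mM. Four inhibitor levels from 0.1 to 5 μM, 100 nM hUP1, 100 mM Tris pH 7.4, 37 °C. Uracil formation followed as the fall in A280 under initial-rate conditions. Kis from slopes and Kii from intercepts of Lineweaver–Burk plots; mode taken from line patterns. Duplicate measurements.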
Target sequence in this assay (Q16831 whole entry, looked up): as the sequence (Q16831 whole entry, looked up) above

Uridine phosphorylase 1 [9] = target: T1, Uridine phosphorylase 1; test: Non-competitive inhibition of human recombinant UP1 expressed in Escherichia coli Rosetta (DE3) using URD as substrate assessed as equilibrium dissociation constant for enzyme-inhibitor complex by Lineweaver-Burk plot analysis; method in brief: as §4
Target sequence in this assay (Q16831 whole entry, looked up): as the sequence (Q16831 whole entry, looked up) above

HaCaT [10] = test: Cytotoxicity against human HaCaT cells at 1 to 100 uM after 72 hrs by MTT assay; type: cell-based; method in brief: as §1
SW-620 [11] = test: Potentiation of 5-FU-induced cytotoxicity against human SW620 cells assessed as reduction in compound IC50 at 30 uM after 72 hrs by MTT assay relative to control; type: functional; method in brief: as §2
Uridine phosphorylase 1 [12] = target: T1, Uridine phosphorylase 1; test: Non-competitive inhibition of human recombinant UP1 expressed in Escherichia coli Rosetta (DE3) using inorganic phosphate as substrate assessed as equilibrium dissociation constant for enzyme-substrate-inhibitor complex by Lineweaver-Burk plot analysis; method in brief: as §3
Target sequence in this assay (Q16831 whole entry, looked up): as the sequence (Q16831 whole entry, looked up) above

Uridine phosphorylase 1 [13] = target: T1, Uridine phosphorylase 1; test: Non-competitive inhibition of human recombinant UP1 expressed in Escherichia coli Rosetta (DE3) using inorganic phosphate as substrate assessed as equilibrium dissociation constant for enzyme-inhibitor complex by Lineweaver-Burk plot analysis; method in brief: as §3
Uridine phosphorylase 1 [14] = target: T1, Uridine phosphorylase 1; test: Competitive inhibition of human recombinant UP1 expressed in Escherichia coli Rosetta (DE3) using URD as substrate by Lineweaver-Burk plot analysis; method in brief: as §4
[15] = Inhibition of mouse UPase by Dixon plot analysis
Uridine phosphorylase 1 [16] = target: T1, Uridine phosphorylase 1; test: Binding affinity to human recombinant UP1 expressed in Escherichia coli Rosetta (DE3) by isothermal titration calorimetric analysis
Method in brief: (§5)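 ITC at 310.15 K (37 °C): 56 μM hUP1 in 50 mM Tris HCl pH 7.4, alone or as binary complex with 10 mM Pi or R1P (50–200 μM, final). One 0.5 μL injection (discarded), then 26 injections of 1.5 μL ligand. Dilution heats subtracted. Fit to one-set-of-sites model for ΔH°, Keq and n; ΔG° and ΔS° calculated.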
Target sequence in this assay (Q16831 whole entry): as the sequence (Q16831 whole entry, looked up) above

Uridine phosphorylase 1 [17] = target: T1, Uridine phosphorylase 1; test: Induction of uridine phosphorylase-mediated drug metabolism in human liver
[18] = Half life in mouse plasma; type: ADME, cell-free
HT-29 [19] = test: Protection against 5-FU-induced cytotoxicity against human HT-29 cells assessed as increase in compound IC50 at 30 uM after 72 hrs by MTT assay relative to control
Uridine phosphorylase 1 [20] = target: T1, Uridine phosphorylase 1; test: Binding affinity to human recombinant UP1-R1P binary complex expressed in Escherichia coli Rosetta (DE3) at 50 uM R1P by isothermal titration calorimetric analysis; method in brief: as §5
Target sequence in this assay (Q16831 whole entry): as the sequence (Q16831 whole entry, looked up) above

SMILES: Cc1c(-c2ccccc2)c(O)[nH]c(=O)c1C#N
inhibition (Uridine phosphorylase 1 [1]): 12%

SMILES: Cc1cc(O)[nH]c(=O)c1
inhibition (Uridine phosphorylase 1 [1]): 16%

SMILES: Cc1cc(O)[nH]c(=O)c1C#N
Activity (HT-29 [2]): inactive
inhibition (Uridine phosphorylase 1 [3]): inactive
Activity (HaCaT [4]): Non-toxic
Activity (HT-29 [5]): inactive
Kii (Uridine phosphorylase 1 [6]): 332 nM
Activity (SW-620 [7]): inactive
IC50 (Thymidine phosphorylase): > 100 µM
Kii (Uridine phosphorylase 1 [8]): 635 nM
Kis (Uridine phosphorylase 1 [9]): 375 nM
inhibition (Uridine phosphorylase 1 [1]): 70%
Activity (HaCaT [10]): Non-toxic
fold change (FC) (SW-620 [11]): 12

SMILES: Cc1c(Cc2ccccc2)c(O)[nH]c(=O)c1C#N
inhibition (Uridine phosphorylase 1 [1]): 43%

SMILES: N#Cc1ccc(O)[nH]c1=O
inhibition (Uridine phosphorylase 1 [3]): inactive
IC50 (Thymidine phosphorylase): > 100 µM
Kii (Uridine phosphorylase 1 [8]): 2550 nM
Kis (Uridine phosphorylase 1 [9]): 2610 nM
inhibition (Uridine phosphorylase 1 [1]): 67%
Kii (Uridine phosphorylase 1 [12]): 666 nM
Kis (Uridine phosphorylase 1 [13]): 565 nM

SMILES: O=c1[nH]cc(CNCCO)c(=O)[nH]1
inhibition (Uridine phosphorylase 1 [1]): 2%

SMILES: Cc1c(CNCC(O)CO)c(O)[nH]c(=O)c1C#N (stereo not given)
inhibition (Uridine phosphorylase 1 [3]): inactive
Kis (Uridine phosphorylase 1 [14]): 109 nM
Kii (Uridine phosphorylase 1 [6]): 182 nM
IC50 (Thymidine phosphorylase): > 100 µM
inhibition (Uridine phosphorylase 1 [1]): 78%

SMILES: N#Cc1c(Cc2ccccc2)cc(O)[nH]c1=O
inhibition (Uridine phosphorylase 1 [1]): 2%

SMILES: O=c1cccc(O)[nH]1
inhibition (Uridine phosphorylase 1 [1]): 38%

SMILES: O=c1ccn([C@@H]2O[C@H](CO)[C@@H](O)[C@H]2O)c(=O)[nH]1 [URIDINE]
metabolised (Uridine phosphorylase 1 [17]): > 80%
half-life [18]: 2 min

SMILES: Cc1cc(O)[nH]c(=O)c1C
inhibition (Uridine phosphorylase 1 [1]): 9.5%

SMILES: Cc1c(CNCCO)c(O)[nH]c(=O)c1C#N
Activity (HT-29 [2]): inactive
inhibition (Uridine phosphorylase 1 [3]): inactive
Kis (Uridine phosphorylase 1 [14]): 68 nM
Activity (HaCaT [4]): Non-toxic
Kii (Uridine phosphorylase 1 [6]): 127 nM
fold change (FC) (HT-29 [19]): 9
Activity (SW-620 [7]): inactive
IC50 (Thymidine phosphorylase): > 100 µM
inhibition (Uridine phosphorylase 1 [1]): 80%
Activity (HaCaT [10]): Non-toxic
fold change (FC) (SW-620 [11]): 6

SMILES: N#Cc1c(-c2ccccc2)cc(O)[nH]c1=O
inhibition (Uridine phosphorylase 1 [1]): 42%

The next lines start with results.

inhibition (Uridine phosphorylase 1 [1]): 25%
SMILES: CCN(CC)Cc1c(O)[nH]c(=O)c(C#N)c1C

inhibition (Uridine phosphorylase 1 [1]): 51%
SMILES: Cc1c(CN2CCOCC2)c(O)[nH]c(=O)c1C#N

inhibition (Uridine phosphorylase 1 [1]): 49%
SMILES: Cc1c(CN2CCCCC2)c(O)[nH]c(=O)c1C#N

inhibition (Uridine phosphorylase 1 [1]): 25%
SMILES: CCc1cc(O)[nH]c(=O)c1C#N

inhibition (Uridine phosphorylase 1 [3]): inactive
Kis (Uridine phosphorylase 1 [14]): 99 nM
Kii (Uridine phosphorylase 1 [6]): 107 nM
IC50 (Thymidine phosphorylase): > 100 µM
inhibition (Uridine phosphorylase 1 [1]): 81%
SMILES: Cc1c(CN(C)C)c(O)[nH]c(=O)c1C#N

inhibition (Uridine phosphorylase 1 [1]): 12%
SMILES: Cc1ccc(O)[nH]c1=O

Ki [15]: 0.1 µM
Kd (Uridine phosphorylase 1 [16]): 1.2 µM
Kis (Uridine phosphorylase 1 [14]): 130 nM
Kii (Uridine phosphorylase 1 [12]): 317 nM
Kis (Uridine phosphorylase 1 [13]): 547 nM
SMILES: O=c1[nH]c(=O)n(COCCO)cc1Cc1ccccc1
Activity (HaCaT [4]): Non-toxic
Activity (HT-29 [5]): inactive

inhibition (Uridine phosphorylase 1 [1]): 16%
SMILES: CCCc1cc(O)[nH]c(=O)c1C#N

inhibition (Uridine phosphorylase 1 [1]): 31%
SMILES: CC(C)c1cc(O)[nH]c(=O)c1C#N

inhibition (Uridine phosphorylase 1 [3]): inactive
Kis (Uridine phosphorylase 1 [14]): 94 nM
Kii (Uridine phosphorylase 1 [6]): 98 nM
IC50 (Thymidine phosphorylase): > 100 µM
inhibition (Uridine phosphorylase 1 [1]): 82%
Kd (Uridine phosphorylase 1 [20]): 7 µM
SMILES: Cc1c(CNC(CO)CO)c(O)[nH]c(=O)c1C#N

Source: ChEMBL document CHEMBL3085774, “Design of novel potent inhibitors of human uridine phosphorylase-1: synthesis, inhibition studies, thermodynamics, and in vitro influence on 5-fluorouracil cytotoxicity” (J Med Chem, 2013)
